This passage reports MIC, Activity and hemolysis results from ChEMBL document CHEMBL1157592, “Design, synthesis and antimicrobial properties of non-hemolytic cationic alpha-cyclopeptoids” (Bioorg Med Chem, 2010).

Molecules are shown by their SMILES. Converted amounts (≈) assume the structure as drawn. The source made the active and inactive calls. The rule behind the calls is not given here. Square brackets hold non-standard residues; d marks the D form. Peptide text beside a SMILES is read from it. Nphe = O=C(O)CNCc1ccccc1; Nlys = NCCCCNCC(=O)O

For data set [1], the system named is Staphylococcus aureus. The experiment in a line: Antimicrobial activity against Staphylococcus aureus ATCC 25923 after 18 hrs by broth microdilution method. Format: functional. As to conditions: ATCC 25923, 18 h. In short, it runs like this: (§1)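 Strains grown at 37 °C in Mueller–Hinton broth and tested in logarithmic phase. Twofold serial dilutions made in MH broth, inoculum ~2.5 × 10⁵ cells/mL, incubated overnight (18 h) at 37 °C. MIC is the lowest concentration giving complete inhibition of visible growth, following NCCLS broth microdilution guidelines.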
For orientation: Dilution methods test growth across graded concentrations, often in twofold steps.

Data set [2] deals with Candida albicans. Description: Antimicrobial activity against Candida albicans L21 after 48 hrs by broth microdilution method. Format: functional. The note with it: L21, 48 h. In outline: (§2)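 Fungi grown on Sabouraud agar at 30 °C for 48 h, suspended in PBS, turbidity read at 600 nm and adjusted in RPMI-1640. Twofold serial dilutions made in RPMI-1640, inoculum ~5 × 10⁴ cells/mL, incubated 30 °C for 48 h. MIC is the lowest concentration giving complete inhibition of visible growth, following NCCLS broth microdilution guidelines.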

For data set [3], the system named is Escherichia coli. The experiment in a line: Antimicrobial activity against Escherichia coli ATCC 25922 after 18 hrs by broth microdilution method. In kind it is functional. As to conditions: ATCC 25922, 18 h. In outline: as §1
Data set [4] deals with Cryptococcus neoformans. Description: Antimicrobial activity against Cryptococcus neoformans L1 after 48 hrs by broth microdilution method. Format: functional. The note with it: L1, 48 h. In outline:
as §2

For data set [5], the system named is Cryptococcus neoformans. Description: Antimicrobial activity against Cryptococcus neoformans ATCC 90112 after 48 hrs by broth microdilution method. In kind it is functional. As to conditions: ATCC 90112, 48 h. In outline: as §2
For the next data set, the system named is Salmonella typhimurium. The experiment in a line: Antimicrobial activity against Salmonella Typhimurium ATCC 14028 after 18 hrs by broth microdilution method. In kind it is functional, Salmonella enterica subsp. enterica serovar Typhimurium. The note with it: Salmonella enterica, ATCC 14028, 18 h. In short, it runs like this:
as §1

For data set [6], the system named is Candida albicans. Description: Antimicrobial activity against Candida albicans ATCC 90029 after 48 hrs by broth microdilution method. In kind it is functional. The note with it: ATCC 90029, 48 h. In short, it runs like this: as §2
A further data set deals with Debaryomyces hansenii. The experiment in a line: Antimicrobial activity against Candida famata SA550 after 48 hrs by broth microdilution method. The note with it: SA550, 48 h. Format: functional. In short, it runs like this:
as §2

The test system of data set [7] is Candida albicans. The experiment in a line: Membrane permeabilizing effect in Candida albicans ATCC 90029 assessed as propidium iodide uptake at 100 uM after 120 mins by flow cytometry. Format: functional, organism-based. In short, it runs like this: (§3)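 Candida subcultured on Sabouraud agar, diluted in RPMI-1640 to 1 × 10⁵ cells/mL and incubated with peptoid at 30 °C for various times. Propidium iodide (final 10 µg/mL) added, 4 min at 30 °C, then flow cytometry with ≥10,000 events. Read-out is % PI-positive cells, background (no peptoid) subtracted; triplicates, mean ± SD.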

The nature of data set [8]: Toxicity in human RBCs assessed as induction of hemolysis at 100 uM relative to untreated control. Format: cell-based. The note with it: erythrocyte. In short, it runs like this: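 Erythrocytes taken from fresh human blood anticoagulated with citrate-dextrose. A 0.5% (v/v) suspension in 10 mM phosphate buffer pH 7.4 with 139 mM NaCl was incubated with 100 µM cyclopeptoid for 60 min at 37 °C. Reaction stopped with cold buffer, centrifuged at 10,000g for 1 min, and the supernatant collected.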

Data set [9] deals with Candida albicans. The experiment in a line: Membrane permeabilizing effect in Candida albicans ATCC 90029 assessed as propidium iodide uptake at 100 uM after 120 to 240 mins by flow cytometry. Format: functional. In outline:
as §3

Data set [10] concerns Escherichia coli. The experiment in a line: Membrane permeabilizing effect in Escherichia coli ATCC 25922 assessed as propidium iodide uptake at 250 uM after 180 mins by flow cytometry. In kind it is functional, organism-based. In short, it runs like this:
(§4)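 Log-phase bacteria at 1 × 10⁶ cells/mL in MH broth incubated with peptoid at 37 °C for various times. Propidium iodide (final 10 µg/mL) added, 4 min at 37 °C, then flow cytometry with ≥10,000 events. Read-out is % PI-positive cells, background (no peptoid) subtracted; triplicates, mean ± SD.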

Data set [11] relates to Candida albicans. Description: Membrane permeabilizing effect in Candida albicans ATCC 90029 assessed as propidium iodide uptake at 250 uM after 30 to 240 mins by flow cytometry. In kind it is functional, organism-based. In outline:
as §3

Data set [12] has as its system Staphylococcus aureus. Description: Membrane permeabilizing effect in Staphylococcus aureus ATCC 25923 assessed as propidium iodide uptake at 250 uM after 60 mins by flow cytometry. In kind it is functional. In short, it runs like this: as §4
Background: In flow cytometry, cells or beads pass a laser one at a time.

Data set [13] is described as follows: Toxicity in human RBCs assessed as induction of hemolysis at 20 uM relative to untreated control. Format: cell-based, Erythrocyte. The note with it: red blood cells (RBCs).

The MIC is the lowest concentration that inhibits growth of the organism. `NCCCCN(CC(=O)N(CCOCc1ccccc1)CC(=O)N(CCOCc1ccccc1)CC(=O)N(CCCCN)CC(=O)N(CCOCc1ccccc1)CC(=O)O)C(=O)CNCCOCc1ccccc1`: the MIC was over 720 µM against Staphylococcus aureus [1]; 360 µM (≈ 374 µg/mL) in the data set with Candida albicans [2]; 360 µM (≈ 374 µg/mL) in the data set with Escherichia coli [3]; 90 µM (≈ 93.5 µg/mL) against Cryptococcus neoformans [4]; 180 µM (≈ 187 µg/mL) against Cryptococcus neoformans [5]; 720 µM (≈ 748 µg/mL) with Salmonella typhimurium. The same compound displayed a minimal inhibitory concentration (MIC) in the data set with Candida albicans [6] of 360 µM (≈ 374 µg/mL).
For the compound `NCCCCN1CC(=O)N(Cc2ccccc2)CC(=O)N(CCCCN)CC(=O)N(CCCCN)CC(=O)N(Cc2ccccc2)CC(=O)N(CCCCN)CC1=O.O=C(O)C(F)(F)F.O=C(O)C(F)(F)F.O=C(O)C(F)(F)F.O=C(O)C(F)(F)F` (cyclo([Nlys][Nlys][Nphe][Nlys][Nlys][Nphe])), the MIC in the data set on Staphylococcus aureus [1] was over 1000 µM; against Candida albicans [2] it was 12 µM; against Debaryomyces hansenii, 12 µM; against Escherichia coli [3] it was 786 µM; against Cryptococcus neoformans [4] it was 99 µM; in the data set with Cryptococcus neoformans [5] it was 47 µM. The minimal inhibitory concentration (MIC) is over 1000 µM in the data set on Salmonella typhimurium and 12 µM against Candida albicans [6]. Moreover, the result with Candida albicans [7] was Active. The Activity entry is given as “Non-toxic” in [8] and 50% in the data set with Candida albicans [9].
With `NCCCCN(CC(=O)N(CC(=O)N(CC(=O)N(CCCCN)CC(=O)N(CC(=O)O)Cc1ccccc1)Cc1ccccc1)Cc1ccccc1)C(=O)CNCc1ccccc1` (H-[Nphe][Nlys][Nphe][Nphe][Nlys][Nphe]-OH), the MIC against Staphylococcus aureus [1] is over 1000 µM; in the data set with Candida albicans [2] it was over 1000 µM; in the data set on Escherichia coli [3] it was over 1000 µM; in the data set on Cryptococcus neoformans [4], 788 µM (≈ 680 µg/mL); against Cryptococcus neoformans [5], over 1000 µM; in the data set with Salmonella typhimurium, over 1000 µM. This compound also showed an MIC in the data set with Candida albicans [6] of over 1000 µM.
For the compound `NCCCCN1CC(=O)N(Cc2ccccc2)CC(=O)N(Cc2ccccc2)CC(=O)N(CCCCN)CC(=O)N(Cc2ccccc2)CC(=O)N(Cc2ccccc2)CC1=O` (cyclo([Nlys][Nphe][Nphe][Nlys][Nphe][Nphe])), the minimal inhibitory concentration (MIC) came to 465 µM (≈ 393 µg/mL) against Staphylococcus aureus [1]; 232 µM (≈ 196 µg/mL) against Candida albicans [2]; 465 µM (≈ 393 µg/mL) with Escherichia coli [3]; 116 µM (≈ 98 µg/mL) against Cryptococcus neoformans [4]; 232 µM (≈ 196 µg/mL) against Cryptococcus neoformans [5]; 465 µM (≈ 393 µg/mL) against Salmonella typhimurium. The minimum inhibitory concentration (MIC) against Candida albicans [6] is 465 µM (≈ 393 µg/mL).
For the compound `NCCCCN1CC(=O)N(CCOCc2ccccc2)CC(=O)N(CCOCc2ccccc2)CC(=O)N(CCCCN)CC(=O)N(CCOCc2ccccc2)CC(=O)N(CCOCc2ccccc2)CC1=O`, the MIC was 392 µM (≈ 400 µg/mL) with Staphylococcus aureus [1]; 196 µM (≈ 200 µg/mL) against Candida albicans [2]; 392 µM (≈ 400 µg/mL) against Escherichia coli [3]; 98 µM (≈ 100 µg/mL) with Cryptococcus neoformans [4]; 196 µM (≈ 200 µg/mL) in the data set with Cryptococcus neoformans [5]; over 792 µM with Salmonella typhimurium. The MIC in the data set on Candida albicans [6] came to 196 µM (≈ 200 µg/mL).
As for `NCCCCN1CC(=O)N(CCOCc2ccccc2)CC(=O)N(CCCCN)CC(=O)N(CCOCc2ccccc2)CC(=O)N(CCCCN)CC(=O)N(CCOCc2ccccc2)CC1=O.O=C(O)C(F)(F)F.O=C(O)C(F)(F)F.O=C(O)C(F)(F)F`, the result in the data set with Escherichia coli [10] and in the data set on Candida albicans [11] was inactive. Further, the minimal inhibitory concentration (MIC) in the data set on Staphylococcus aureus [1] is 383 µM; against Candida albicans [2] it was 184 µM; against Escherichia coli [3], 383 µM; against Cryptococcus neoformans [4] it was 92 µM; in the data set with Cryptococcus neoformans [5], 184 µM; against Salmonella typhimurium, over 766 µM. Also, in the data set on Candida albicans [6], 184 µM was the least that counted as inhibitory (MIC). For the same compound, the Activity with Staphylococcus aureus [12] is on record as over 40%.
Consider `O=C1CN(Cc2ccccc2)C(=O)CN(Cc2ccccc2)C(=O)CN(Cc2ccccc2)C(=O)CN(Cc2ccccc2)C(=O)CN(Cc2ccccc2)C(=O)CN1Cc1ccccc1`, for which the MIC with Staphylococcus aureus [1], in the data set on Candida albicans [2], with Escherichia coli [3], in the data set with Cryptococcus neoformans [4], against Cryptococcus neoformans [5] and in the data set with Salmonella typhimurium was over 1000 µM in each case. In the data set with Candida albicans [6], this compound had a minimal inhibitory concentration (MIC) of over 1000 µM.
In the case of `NCCCCNCC(=O)N(CCCCN)CC(=O)N(CCCCN)CC(=O)N(CCCCN)CC(=O)N(CCCCN)CC(=O)N(CCCCN)CC(=O)O`, the minimum inhibitory concentration (MIC) is over 1000 µM in the data set on Staphylococcus aureus [1]; 500 µM (≈ 394 µg/mL) in the data set on Candida albicans [2]; over 1000 µM against Debaryomyces hansenii; over 1000 µM against Escherichia coli [3]; over 1000 µM against Cryptococcus neoformans [4]; over 1000 µM in the data set on Cryptococcus neoformans [5]. Also, the MIC against Salmonella typhimurium and against Candida albicans [6] was over 1000 µM in each case.
For the compound `CC[C@H](C)[C@H](NC(=O)CN)C(=O)NCC(=O)N[C@@H](C)C(=O)N[C@H](C(=O)N[C@@H](CC(C)C)C(=O)N[C@@H](CCCCN)C(=O)N[C@H](C(=O)N[C@@H](CC(C)C)C(=O)N[C@H](C(=O)N[C@H](C(=O)NCC(=O)N[C@@H](CC(C)C)C(=O)N1CCC[C@H]1C(=O)N[C@@H](C)C(=O)N[C@@H](CC(C)C)C(=O)N[C@H](C(=O)N[C@@H](CO)C(=O)N[C@@H](Cc1c[nH]c2ccccc12)C(=O)N[C@H](C(=O)N[C@@H](CCCCN)C(=O)N[C@@H](CCCNC(=N)N)C(=O)N[C@@H](CCCCN)C(=O)N[C@@H](CCCNC(=N)N)C(=O)N[C@@H](CCC(N)=O)C(=O)N[C@@H](CCC(N)=O)C(N)=O)[C@@H](C)CC)[C@@H](C)CC)[C@@H](C)O)[C@@H](C)O)C(C)C)C(C)C` [MELITTIN], the hemolysis at 20 µM in data set [13] is over 90%.
On to `O=C1CN(CCOCc2ccccc2)C(=O)CN(CCOCc2ccccc2)C(=O)CN(CCOCc2ccccc2)C(=O)CN(CCOCc2ccccc2)C(=O)CN(CCOCc2ccccc2)C(=O)CN1CCOCc1ccccc1`, for which the MIC in the data set with Staphylococcus aureus [1], against Candida albicans [2], in the data set with Escherichia coli [3], against Cryptococcus neoformans [4], against Cryptococcus neoformans [5] and against Salmonella typhimurium was over 1000 µM in each case. The same compound came in with an MIC in the data set on Candida albicans [6] of over 1000 µM.
As to `NCCCCN1CC(=O)N(CCCCN)CC(=O)N(CCCCN)CC(=O)N(CCCCN)CC(=O)N(CCCCN)CC(=O)N(CCCCN)CC1=O.O=C(O)C(F)(F)F.O=C(O)C(F)(F)F.O=C(O)C(F)(F)F.O=C(O)C(F)(F)F.O=C(O)C(F)(F)F.O=C(O)C(F)(F)F`, the MIC was over 1000 µM against Staphylococcus aureus [1]; 5 µM against Candida albicans [2]; 5 µM in the data set with Debaryomyces hansenii; over 1000 µM in the data set with Escherichia coli [3]; over 1000 µM with Cryptococcus neoformans [4]; over 1000 µM in the data set on Cryptococcus neoformans [5]. The figures for the minimal inhibitory concentration (MIC) against Salmonella typhimurium and against Candida albicans [6] were over 1000 µM and 10 µM, respectively. In addition, in [8], the Activity entry is given as “Non-toxic”.
Consider `NCCCCN(CC(=O)O)C(=O)CN(CCCCN)C(=O)CN(Cc1ccccc1)C(=O)CN(CCCCN)C(=O)CN(CCCCN)C(=O)CNCc1ccccc1`, for which the MIC in the data set with Staphylococcus aureus [1], in the data set with Candida albicans [2], in the data set with Debaryomyces hansenii, with Escherichia coli [3], against Cryptococcus neoformans [4] and in the data set on Cryptococcus neoformans [5] was over 1000 µM each time. Moreover, the minimum inhibitory concentration (MIC) with Salmonella typhimurium and in the data set with Candida albicans [6] was over 1000 µM throughout.
